{"source": "ChEMBL document CHEMBL2385076", "about": "“Discovery of 2-((1H-benzo[d]imidazol-1-yl)methyl)-4H-pyrido[1,2-a]pyrimidin-4-ones as novel PKM2 activators” (Bioorg Med Chem Lett, 2013)", "key": {"[1]": {"biological_target": "Casein kinase II subunit alpha' (Homo sapiens) (UniProt P19784)", "sequence (P19784 whole entry, looked up)": "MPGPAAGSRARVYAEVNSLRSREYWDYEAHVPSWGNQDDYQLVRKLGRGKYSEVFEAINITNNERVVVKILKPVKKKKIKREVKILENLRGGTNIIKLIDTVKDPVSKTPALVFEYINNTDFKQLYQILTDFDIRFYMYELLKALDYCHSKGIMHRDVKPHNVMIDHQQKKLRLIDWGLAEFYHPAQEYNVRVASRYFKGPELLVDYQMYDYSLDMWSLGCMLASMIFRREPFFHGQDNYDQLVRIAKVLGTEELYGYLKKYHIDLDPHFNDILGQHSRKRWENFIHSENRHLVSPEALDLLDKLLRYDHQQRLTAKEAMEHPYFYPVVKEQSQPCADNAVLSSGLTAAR", "assay": "Inhibition of CSNK2A2 (unknown origin)"}, "[2]": {"biological_target": "Sodium-dependent noradrenaline transporter (Homo sapiens) (UniProt P23975)", "assay": "Binding affinity to human norepinephrine transporter by radioligand binding assay", "outline": "(§1)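 CEREP panel binding measured by displacement of an antagonist radioligand.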"}, "[3]": {"species": "Rattus norvegicus", "assay": "Binding affinity to central-type benzodiazepine receptor in rat cerebral cortex", "format": "tissue-based"}, "[4]": {"biological_target": "Tyrosine-protein kinase ABL1 (Homo sapiens) (UniProt P00519)", "assay": "Inhibition of ABL1 (unknown origin)"}, "[5]": {"biological_target": "Proto-oncogene tyrosine-protein kinase Src (Homo sapiens) (UniProt P12931)", "assay": "Inhibition of SRC (unknown origin)"}, "[6]": {"biological_target": "Tyrosine-protein kinase JAK3 (Homo sapiens) (UniProt P52333)", "assay": "Inhibition of JAK3 (unknown origin)"}, "[7]": {"assay": "Intrinsic clearance in human liver microsomes", "format": "ADME, Microsome", "details": "read-out: CLH"}, "[8]": {"biological_target": "Sodium-dependent serotonin transporter (Homo sapiens) (UniProt P31645)", "sequence (P31645 whole entry, looked up)": "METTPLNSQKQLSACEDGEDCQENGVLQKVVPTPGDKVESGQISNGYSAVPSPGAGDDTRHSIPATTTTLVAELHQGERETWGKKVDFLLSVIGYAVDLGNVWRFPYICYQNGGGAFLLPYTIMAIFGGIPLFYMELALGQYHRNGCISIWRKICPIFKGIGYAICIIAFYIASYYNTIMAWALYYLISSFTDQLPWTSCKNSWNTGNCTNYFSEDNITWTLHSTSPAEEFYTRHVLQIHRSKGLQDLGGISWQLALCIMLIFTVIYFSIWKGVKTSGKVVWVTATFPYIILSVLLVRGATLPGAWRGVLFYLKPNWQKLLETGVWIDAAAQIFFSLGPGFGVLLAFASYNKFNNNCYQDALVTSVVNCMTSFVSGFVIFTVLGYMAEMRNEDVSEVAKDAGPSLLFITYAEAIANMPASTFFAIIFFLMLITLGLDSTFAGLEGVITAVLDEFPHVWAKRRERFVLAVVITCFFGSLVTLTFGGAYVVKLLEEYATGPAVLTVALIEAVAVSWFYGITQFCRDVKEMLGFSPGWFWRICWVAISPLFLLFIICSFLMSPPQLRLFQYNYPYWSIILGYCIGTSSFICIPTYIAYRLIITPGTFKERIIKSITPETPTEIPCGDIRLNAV", "assay": "Binding affinity to human 5-HT transporter by radioligand binding assay", "outline": "as §1"}, "[9]": {"biological_target": "Serine/threonine-protein kinase Chk1 (Homo sapiens) (UniProt O14757)", "sequence (O14757 whole entry)": "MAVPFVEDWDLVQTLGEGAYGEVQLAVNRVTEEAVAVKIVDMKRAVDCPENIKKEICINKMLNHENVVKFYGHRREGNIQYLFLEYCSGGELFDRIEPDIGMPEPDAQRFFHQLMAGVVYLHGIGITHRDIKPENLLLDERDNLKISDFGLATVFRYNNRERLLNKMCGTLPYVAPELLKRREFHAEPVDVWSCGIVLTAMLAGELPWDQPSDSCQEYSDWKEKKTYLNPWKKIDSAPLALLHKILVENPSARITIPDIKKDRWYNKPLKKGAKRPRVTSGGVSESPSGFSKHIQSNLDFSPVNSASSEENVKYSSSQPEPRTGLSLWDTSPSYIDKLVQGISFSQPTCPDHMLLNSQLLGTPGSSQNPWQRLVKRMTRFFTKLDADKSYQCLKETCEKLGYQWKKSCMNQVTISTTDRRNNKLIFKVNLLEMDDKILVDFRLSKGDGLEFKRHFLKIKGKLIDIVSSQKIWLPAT", "assay": "Inhibition of CHEK1 (unknown origin)"}, "[10]": {"biological_target": "Mitogen-activated protein kinase kinase kinase kinase 4 (Homo sapiens) (UniProt O95819)", "sequence (O95819 2-1239 limits assumed)": "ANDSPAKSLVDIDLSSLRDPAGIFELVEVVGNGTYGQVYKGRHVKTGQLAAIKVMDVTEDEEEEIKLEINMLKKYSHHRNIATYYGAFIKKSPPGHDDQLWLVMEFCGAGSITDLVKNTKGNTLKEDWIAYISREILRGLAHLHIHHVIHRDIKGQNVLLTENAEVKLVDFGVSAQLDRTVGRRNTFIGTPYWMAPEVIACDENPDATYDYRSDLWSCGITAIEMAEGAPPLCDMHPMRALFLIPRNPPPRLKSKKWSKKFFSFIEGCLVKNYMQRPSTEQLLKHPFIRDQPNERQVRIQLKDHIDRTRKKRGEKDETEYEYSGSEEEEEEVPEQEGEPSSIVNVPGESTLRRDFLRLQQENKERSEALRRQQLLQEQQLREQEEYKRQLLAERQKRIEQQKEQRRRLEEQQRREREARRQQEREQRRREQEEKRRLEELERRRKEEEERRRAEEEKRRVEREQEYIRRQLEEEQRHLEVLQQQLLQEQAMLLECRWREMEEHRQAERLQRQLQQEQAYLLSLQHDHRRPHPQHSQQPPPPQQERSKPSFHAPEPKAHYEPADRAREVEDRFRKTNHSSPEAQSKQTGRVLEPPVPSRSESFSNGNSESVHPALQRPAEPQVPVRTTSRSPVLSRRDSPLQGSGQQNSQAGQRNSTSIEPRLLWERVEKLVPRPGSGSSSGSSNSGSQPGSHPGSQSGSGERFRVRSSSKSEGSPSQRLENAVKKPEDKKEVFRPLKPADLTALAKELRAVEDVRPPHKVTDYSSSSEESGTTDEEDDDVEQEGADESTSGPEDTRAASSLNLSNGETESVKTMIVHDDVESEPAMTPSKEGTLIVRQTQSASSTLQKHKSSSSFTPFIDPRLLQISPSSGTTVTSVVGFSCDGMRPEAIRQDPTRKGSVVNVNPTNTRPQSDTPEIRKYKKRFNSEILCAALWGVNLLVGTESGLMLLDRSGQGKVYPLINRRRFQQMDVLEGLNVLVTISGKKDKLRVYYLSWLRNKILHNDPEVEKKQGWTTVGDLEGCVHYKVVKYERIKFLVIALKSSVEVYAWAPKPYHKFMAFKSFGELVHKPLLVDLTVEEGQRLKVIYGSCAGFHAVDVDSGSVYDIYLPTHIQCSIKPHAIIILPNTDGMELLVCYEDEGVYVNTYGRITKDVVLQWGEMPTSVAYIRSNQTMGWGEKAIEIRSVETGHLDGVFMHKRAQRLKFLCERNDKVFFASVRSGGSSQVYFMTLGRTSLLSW", "assay": "Inhibition of MAP4K4 (unknown origin)"}, "[11]": {"biological_target": "Serine/threonine-protein kinase PAK 4 (Homo sapiens) (UniProt O96013)", "assay": "Inhibition of PAK4 (unknown origin)"}, "[12]": {"biological_target": "Calcium/calmodulin-dependent protein kinase type II subunit alpha (Homo sapiens) (UniProt Q9UQM7)", "assay": "Inhibition of CAMK2A (unknown origin)"}, "[13]": {"biological_target": "Serine/threonine-protein kinase mTOR (Homo sapiens) (UniProt P42345)", "assay": "Inhibition of mTOR (unknown origin)"}, "[14]": {"biological_target": "Muscarinic acetylcholine receptor M1 (Homo sapiens) (UniProt P11229)", "assay": "Binding affinity to human muscarinic M1 receptor by radioligand binding assay", "outline": "as §1"}, "[15]": {"biological_target": "Beta-2 adrenergic receptor (Homo sapiens) (UniProt P07550)", "sequence (P07550 whole entry, looked up)": "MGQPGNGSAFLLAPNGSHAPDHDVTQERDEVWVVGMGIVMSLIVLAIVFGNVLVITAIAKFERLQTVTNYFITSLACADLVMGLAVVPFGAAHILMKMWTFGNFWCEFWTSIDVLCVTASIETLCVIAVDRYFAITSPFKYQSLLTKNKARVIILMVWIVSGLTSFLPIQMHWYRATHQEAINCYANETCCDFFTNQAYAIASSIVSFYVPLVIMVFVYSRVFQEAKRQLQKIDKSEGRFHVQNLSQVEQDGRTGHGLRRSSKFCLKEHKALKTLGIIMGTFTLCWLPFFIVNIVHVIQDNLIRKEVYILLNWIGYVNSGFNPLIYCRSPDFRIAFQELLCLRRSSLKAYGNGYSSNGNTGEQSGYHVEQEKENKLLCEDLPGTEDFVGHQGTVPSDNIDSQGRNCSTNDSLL", "assay": "Binding affinity to human beta-2 adrenergic receptor by radioligand binding assay", "outline": "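CEREP panel binding measured by displacement of an agonist radioligand.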"}, "[16]": {"biological_target": "cGMP-inhibited 3',5'-cyclic phosphodiesterase 3B (Homo sapiens) (UniProt Q13370)", "assay": "Binding affinity to human PDE3B"}, "[17]": {"biological_target": "Aurora kinase A (Homo sapiens) (UniProt O14965)", "sequence (O14965 whole entry)": "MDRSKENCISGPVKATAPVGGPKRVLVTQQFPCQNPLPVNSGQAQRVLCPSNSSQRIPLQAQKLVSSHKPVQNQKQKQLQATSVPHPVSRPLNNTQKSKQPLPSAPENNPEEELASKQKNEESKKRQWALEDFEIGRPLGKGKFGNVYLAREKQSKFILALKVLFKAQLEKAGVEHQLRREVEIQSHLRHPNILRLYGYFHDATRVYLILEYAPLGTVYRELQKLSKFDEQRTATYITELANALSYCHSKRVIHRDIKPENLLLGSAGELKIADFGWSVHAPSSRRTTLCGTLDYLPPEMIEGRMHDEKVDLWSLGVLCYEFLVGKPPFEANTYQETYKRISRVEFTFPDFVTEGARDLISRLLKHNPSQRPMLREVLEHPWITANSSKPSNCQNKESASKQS", "assay": "Inhibition of AURKA (unknown origin)"}, "[18]": {"biological_target": "T1, Pyruvate kinase PKM (Homo sapiens, UniProt P14618)", "T1 sequence (P14618 2-531 limits assumed)": "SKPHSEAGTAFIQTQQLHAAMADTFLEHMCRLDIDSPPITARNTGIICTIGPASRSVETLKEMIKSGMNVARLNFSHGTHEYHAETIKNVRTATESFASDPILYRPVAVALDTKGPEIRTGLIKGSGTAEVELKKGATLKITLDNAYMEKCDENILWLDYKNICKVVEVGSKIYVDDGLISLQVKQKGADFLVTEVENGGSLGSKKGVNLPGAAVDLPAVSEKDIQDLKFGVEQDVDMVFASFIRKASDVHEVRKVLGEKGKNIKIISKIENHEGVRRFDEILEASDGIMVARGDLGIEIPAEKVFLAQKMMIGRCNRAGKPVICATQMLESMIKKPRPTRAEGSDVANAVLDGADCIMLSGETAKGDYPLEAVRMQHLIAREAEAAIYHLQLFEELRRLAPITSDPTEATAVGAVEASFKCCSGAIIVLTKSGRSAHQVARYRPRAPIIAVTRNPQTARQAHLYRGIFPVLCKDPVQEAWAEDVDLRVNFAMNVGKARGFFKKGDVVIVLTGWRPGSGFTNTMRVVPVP", "assay": "Activation of PKM2 in human Snu182 cells assessed as oxygen consumption rate at 10 uM after 18 hrs", "format": "cell-based", "outline": "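Snu182 cells seeded at 12k/well in RPMI with 10% FBS and 2 mM glutamine, cultured overnight, then given 10 µM compound for 18 h at 37°C, 5% CO2. Medium switched to XF DMEM with 5 mM glucose plus 10 µM compound; OCR and ECAR measured on a Seahorse XF96 analyzer.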"}, "[19]": {"biological_target": "T1, Pyruvate kinase PKM", "assay": "Activation of human PKM2 assessed as production of ATP at infinite concentration after 10 mins by lactate dehydrogenase-coupled enzyme assay relative to FBP", "outline": "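Coupled to lactate dehydrogenase, NADH loss read as the drop in absorbance at 340 nm. Reaction: 2nM human PKM2 (cleaved N-term his, 1-531), 2 mM PEP, 0.35 mM NADH, 4 units/mL LDH in 50 mM Tris pH 7.5 with KCl and 5 mM MgCl2. Compound preincubated 10 minutes at 32 °C, then 0.5mM ADP starts the reaction. Duplicates; 10-point curves; asymptote max = % activation at infinite concentration.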"}, "[20]": {"species": "Homo sapiens", "assay": "Binding affinity to sodium channel site 2 (unknown origin) by radioligand binding assay", "outline": "as §1"}, "[21]": {"biological_target": "RAC-alpha serine/threonine-protein kinase (Homo sapiens) (UniProt P31749)", "assay": "Inhibition of AKT1 (unknown origin)"}, "[22]": {"biological_target": "Sodium-dependent dopamine transporter (Homo sapiens) (UniProt Q01959)", "assay": "Binding affinity to human dopamine transporter by radioligand binding assay", "outline": "as §1"}, "[23]": {"test_system": "HuH-1 (human)", "assay": "Antiproliferative activity against human HuH1 cells at 10 uM after 5 days"}, "[24]": {"biological_target": "Insulin receptor (Homo sapiens) (UniProt P06213)", "assay": "Inhibition of INSR (unknown origin)"}, "[25]": {"biological_target": "Ephrin type-A receptor 2 (Homo sapiens) (UniProt P29317)", "sequence (P29317 whole entry)": "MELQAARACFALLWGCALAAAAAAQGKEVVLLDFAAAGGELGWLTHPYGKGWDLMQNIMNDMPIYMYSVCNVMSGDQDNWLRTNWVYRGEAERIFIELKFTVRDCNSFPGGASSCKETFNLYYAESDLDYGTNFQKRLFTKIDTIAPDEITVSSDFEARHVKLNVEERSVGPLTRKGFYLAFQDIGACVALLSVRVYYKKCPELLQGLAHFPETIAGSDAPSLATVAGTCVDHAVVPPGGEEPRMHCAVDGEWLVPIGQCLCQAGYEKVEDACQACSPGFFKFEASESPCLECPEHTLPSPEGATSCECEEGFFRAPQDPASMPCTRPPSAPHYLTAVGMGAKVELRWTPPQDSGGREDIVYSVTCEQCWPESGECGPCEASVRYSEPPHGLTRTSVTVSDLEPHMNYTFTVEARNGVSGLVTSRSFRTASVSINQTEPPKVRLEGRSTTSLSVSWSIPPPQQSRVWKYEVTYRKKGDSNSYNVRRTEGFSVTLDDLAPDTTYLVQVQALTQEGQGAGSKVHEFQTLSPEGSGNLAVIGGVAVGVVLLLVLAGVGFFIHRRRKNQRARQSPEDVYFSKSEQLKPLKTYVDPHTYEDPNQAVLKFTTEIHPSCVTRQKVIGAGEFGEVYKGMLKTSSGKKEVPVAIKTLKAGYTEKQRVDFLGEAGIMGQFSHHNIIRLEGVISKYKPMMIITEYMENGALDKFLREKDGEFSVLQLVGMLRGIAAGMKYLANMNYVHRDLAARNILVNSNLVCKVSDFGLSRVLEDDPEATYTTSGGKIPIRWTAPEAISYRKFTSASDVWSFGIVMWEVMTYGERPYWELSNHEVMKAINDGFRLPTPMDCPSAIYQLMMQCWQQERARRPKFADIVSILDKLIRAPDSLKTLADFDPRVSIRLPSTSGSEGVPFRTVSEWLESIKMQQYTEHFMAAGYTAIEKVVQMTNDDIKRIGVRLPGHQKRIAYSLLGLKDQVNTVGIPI", "assay": "Inhibition of EPHA2 (unknown origin)"}, "[26]": {"biological_target": "Serine/threonine-protein kinase Sgk1 (Homo sapiens) (UniProt O00141)", "assay": "Inhibition of SGK (unknown origin)"}, "[27]": {"biological_target": "Adrenergic receptor alpha-1 (Homo sapiens) (UniProt P35348+P25100+P35368)", "assay": "Binding affinity to alpha-1 adrenergic receptor (unknown origin) by radioligand binding assay"}}, "note": "Calls of active or inactive are those of the source. No cut-off for these calls is given here."}
{"smiles": "Cc1cccc2nc(Cn3cnc4ccccc43)cc(=O)n12", "values": [{"measurement": "inhibition", "setting": "[1]", "value": "inactive"}, {"measurement": "Activity", "setting": "[2]", "value": "inactive"}, {"measurement": "Activity", "setting": "[3]", "value": "inactive"}, {"measurement": "inhibition", "setting": "[4]", "value": "inactive"}, {"measurement": "inhibition", "setting": "[5]", "value": "inactive"}, {"measurement": "inhibition", "setting": "[6]", "value": "inactive"}, {"measurement": "microsomal CLint", "setting": "[7]", "value": "< 8", "unit": "µL/min/mg"}, {"measurement": "Activity", "setting": "[8]", "value": "inactive"}, {"measurement": "inhibition", "setting": "[9]", "value": "inactive"}, {"measurement": "inhibition", "setting": "[10]", "value": "inactive"}, {"measurement": "inhibition", "setting": "[11]", "value": "inactive"}, {"measurement": "inhibition", "setting": "[12]", "value": "inactive"}, {"measurement": "inhibition", "setting": "[13]", "value": "inactive"}, {"measurement": "Activity", "setting": "[14]", "value": "inactive"}, {"measurement": "Activity", "setting": "[15]", "value": "inactive"}, {"measurement": "Activity", "setting": "[16]", "value": "inactive"}, {"measurement": "inhibition", "setting": "[17]", "value": "inactive"}, {"measurement": "Activity", "setting": "[18]", "value": 101, "unit": "%"}, {"measurement": "max activation", "setting": "[19]", "value": 198, "unit": "%"}, {"measurement": "Activity", "setting": "[20]", "value": "inactive"}, {"measurement": "inhibition", "setting": "[21]", "value": "inactive"}, {"measurement": "Activity", "setting": "[22]", "value": "inactive"}, {"measurement": "Activity", "setting": "[23]", "value": "inactive"}, {"measurement": "inhibition", "setting": "[24]", "value": "inactive"}, {"measurement": "inhibition", "setting": "[25]", "value": "inactive"}, {"measurement": "inhibition", "setting": "[26]", "value": "inactive"}, {"measurement": "Activity", "setting": "[27]", "value": "inactive"}]}
